EBI2 antag = EBI2 (human) antagonism; P32249; EBI2 beta-arrestin recruitment, luminescence, 7a,25-OHC stimulated; inhibition, % at 5 µM; hit rate 0.81% among 360,000; in the data active = inhibition above about 38%;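 also: enzyme fragment complementation signal reports receptor beta-arrestin coupling in cells; 0% = agonist plus DMSO wells and 100% = wells without agonist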
CXCR6 inh = blocks human CXCR6 beta-arrestin recruitment; O00574; CHO-K1 PathHunter CXCR6 beta-arrestin, luminescence; inhibition, % at 20 µM; hit rate 0.36% among 360,000; AID 602244; in the data active = inhibition above about 34%, passing the limit was not always enough;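 also: antagonist mode with CXCL16 agonist at 10 nM final; 0% = 10 nM CXCL16 with DMSO and 100% = unstimulated wells without agonist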
Target sequence (O00574 whole entry, looked up): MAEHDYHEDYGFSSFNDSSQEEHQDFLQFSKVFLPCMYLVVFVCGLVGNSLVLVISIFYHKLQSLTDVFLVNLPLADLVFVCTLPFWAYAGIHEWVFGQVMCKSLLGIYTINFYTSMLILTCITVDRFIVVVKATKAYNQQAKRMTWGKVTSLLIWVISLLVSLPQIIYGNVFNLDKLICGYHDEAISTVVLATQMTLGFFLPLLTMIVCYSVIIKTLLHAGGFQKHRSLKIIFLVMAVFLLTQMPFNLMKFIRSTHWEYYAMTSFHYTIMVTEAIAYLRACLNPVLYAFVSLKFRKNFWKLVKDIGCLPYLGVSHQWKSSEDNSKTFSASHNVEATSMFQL
APJ antag = blocks the human apelin receptor APJ; AID 2521; inhibition, % at 20 µM; hit rate 0.32% among 330,000; P35414; CHO-K1 APJ beta-arrestin complementation, luminescence;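 active = inhibition above about 40% at 20 µM, limit read from the data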;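 also: cells challenged with 10 nM apelin-13 agonist together with compound; plate controls were apelin-13 plus DMSO wells for no effect and DMSO wells lacking apelin-13 for full effect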
APJ ag = activates the human apelin receptor APJ. P35414. CHO-K1 APJ PathHunter beta-arrestin, luminescence; 0% DMSO wells, 100% apelin. activation, % at 20 µM. hit rate 0.11% among 330,000. AID 2520;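 active = activation more than six SD over the plate average, tested at 20 µM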;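 also: 0% = DMSO alone and 100% = apelin-13 at 10 nM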
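Test system: CHO-K1 APJ beta-arrestin complementation cell line. Amount: cell density 1000 per well. Controls: DMSO negative, 10 nM Apelin-13 positive. Signal: luminescent beta-gal fragment complementation, chemiluminescent substrate. Read-out basis: agonist-driven arrestin binding to APJ. Timing: compound stimulation 90 min at 25 °C, detection 60 min.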
CCR6 antagonist = antagonists of human CCR6 receptor; CHO-K1 CCR6 PathHunter beta-arrestin, luminescence, CCL20-stimulated; inhibition, % at 20 µM; hit rate 0.49% among 340,000;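 active = compounds whose inhibition of the agonist-driven luminescence signal at 20 µM reaches about 50%, limit read from the data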;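 also: cells stimulated with CCL20 at 14 nM final; plate controls were DMSO with CCL20 for no effect and DMSO without agonist for full effect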
HTR2A ag = mouse HTR2A agonism via beta-arrestin recruitment; activation, % at 7.6 µM; hit rate 0.66% among 360,000; CHO-K1 mHTR2A beta-arrestin complementation, luminescence; percent of 30 µM serotonin response; P35363;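 active = activation above a run cutoff, the mean activation of all tested compounds plus 3 SD, cut at about 14% in these data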;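 also: 0% = plate median of compound wells and 100% = 30 µM serotonin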
APJ ag conf = confirmation of human APJ apelin receptor agonists; activation, % at 20 µM; shares compounds with APJ ag; CHO-K1 APJ PathHunter beta-arrestin, luminescence; hit rate 10% among 310;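 active = activation above 40%, taking the highest of four retests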;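 also: plate controls were DMSO wells for no effect and apelin-13 at 10 nM for full effect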
* = called active by the depositor; x = no result given. Only some compounds are listed: those with a hit (about 2.2% of all), similar ones and a draw of the others.

SMILES	EBI2 antag	CXCR6 inh	APJ antag	APJ ag	CCR6 antagonist	HTR2A ag	others
Cc1cccc(C)c1N1CCN(C(c2cc3ccccc3o2)c2nnnn2C(C)(C)C)CC1 (centres undefined)	-1	8	x	x	x	8
Cc1ccc(S(=O)(=O)N2CCCCC2)cc1NC(=O)Cn1ncc(Cl)c(Cl)c1=O	63*	24	-2	1	13	-6
CCCn1c(SCC(=O)Nc2ccc(Cl)cc2)n[nH]c1=O	0	3	-4	-5	12	2
O=C(Nc1ccc(Oc2c(F)c(F)c(F)c(F)c2F)cc1)OC1CCN2Cc3ccccc3N=C12 (centres undefined)	44*	3	-2	7	-2	-4
CCOc1ccccc1-c1nc(-c2ccc(NC(=O)Cc3ccc(OC)cc3)cc2)no1	0	0	-10	22*	-1	-2	APJ ag conf=20
C[C@@H]1CN([C@H](C)CO)C(=O)CCCn2cc(nn2)CO[C@H]1CN(C)S(=O)(=O)c1ccc(-c2ccccc2)cc1	-2	-5	x	x	x	1
Nc1cc(N)cc(C(=O)c2ccccc2)c1	-15	-11	x	x	x	2
Cc1cccc(C(=O)OCC(=O)c2c(N)n(CC(C)C)c(=O)n(C)c2=O)c1O	5	-6	-64	-6	14	-1
COc1cccc(-c2cnc(C(O)c3ccc(Cl)cc3C)[nH]2)c1 (centres undefined)	-2	2	x	x	x	0
Fc1ccc(-c2nc3ccc(Cl)cn3c2Cc2cccc(F)c2)cc1	9	19	x	x	x	-1
CC(C)c1ccccc1NC(=O)Nc1nnc([C@H]2C[C@H](O)[C@@H](CO)O2)s1	0	-4	x	x	x	1
CC(C)NC(=O)c1cc(C2CCCCN2S(=O)(=O)c2cccc3cccnc23)on1 (centres undefined)	-1	-2	x	x	x	-6
COc1ccc(NC(=O)/C(C#N)=C/c2ccc(Sc3nncn3C)c([N+](=O)[O-])c2)cc1	-3	0	-45	18*	20	1	APJ ag conf=18
Cc1cc(N2CCOCC2)nc2ccc(NC(=S)N3CCN(c4ccccc4)CC3)cc12	7	-7	-18	3	1	-7
CC(NC(=O)OCc1ccccc1)C(=O)NCC(=O)NC(Cc1ccc(OC(C)(C)C)cc1)C(=O)OC(C)(C)C (centres undefined)	17	2	-1	19*	7	0	APJ ag conf=7
Cc1ccc(-c2nn(-c3ccccc3)cc2/C=C/C(=O)OCC(=O)NC2CC2)o1	-15	-6	-27	12*	-10	10	APJ ag conf=5
COc1cccc(N2CCN(c3ncnc4c3[nH]c3ccccc34)CC2C)c1 (centres undefined)	x	x	-57	19*	x	x	APJ ag conf=41*
N#C/C(=C/c1ccco1)C(N)=S	-8	-2	2	0	4	1
O=C(Nc1ccccc1N1CCCCC1)c1ccc(-c2cccc(Cl)c2)o1	13	6	-4	5	16	1
COCCNC(=O)/C(C#N)=C/c1c(N2CCN(c3cccc(Cl)c3)CC2)nc2c(C)cccn2c1=O	25	11	-8	-4	18	12
CCCCCN=C(N)N/N=C/c1c[nH]c2ccc(OC)cc12	5	27	-20	35*	55*	3	APJ ag conf=39
COc1ccc(S(=O)(=O)N2CCOCC2)cc1NC(=O)[C@@H]1CCCN1C(=O)c1cccs1	-7	1	2	-2	96*	-3
Oc1ccc(COCc2ccccc2)c2cccnc12	7	5	-6	0	11	-2
O=C1CCC/C1=c1\s/c(=C/c2cccnc2)c(=O)n1-c1ccccc1	-1	12	x	x	11	6
CN1C(=O)Cc2cc(S(=O)(=O)N3CCN(c4ccc(Cl)cc4)CC3)ccc21	3	0	24	-3	14	15*
SMILES	EBI2 antag	CXCR6 inh	APJ antag	APJ ag	CCR6 antagonist	HTR2A ag	others
Cc1cccc(NC(=S)NC(=O)CCc2ccccc2)c1	15	-19	-82	19*	-35	0	APJ ag conf=25
C=CCn1c(SCC(=O)N2CCN(c3ccccc3)CC2)nc2c([nH]c3ccccc32)c1=O	-5	2	-17	65*	0	4	APJ ag conf=11
COc1ccccc1C(=O)Nc1nc(-c2ccc(S(=O)(=O)N3CCOCC3)cc2)cs1	-37	-23	-32	45*	-7	7	APJ ag conf=4
CN(C)S(=O)(=O)c1ccc(-c2csc(N/N=C/c3ccco3)n2)cc1	-44	-2	-40	24*	-14	7	APJ ag conf=44*
Cc1ccc(-c2nn(-c3ccccc3)cc2/C=N/NC(=O)c2ccc(Br)o2)cc1	-6	-2	-10	13*	-8	3	APJ ag conf=25
Cc1cc(=O)[nH]c(SCc2cccc3ccccc23)n1	5	0	-4	-3	7	2
CCOc1ccc(/C=N/NC(=O)Nc2ccccc2)cc1	18	5	14	-1	-12	-4
CCOc1cc2[nH]c(=S)n(CC3CCCN3CC)c(=O)c2cc1OCC (centres undefined)	9	11	16	17*	-8	1	APJ ag conf=25
CCSc1ccc(/C(N)=N/OC(=O)c2cccs2)cn1	-18	-43	-168	43*	-32	0	APJ ag conf=11
O=C(ONC1=NCCCCC1)c1cccc([N+](=O)[O-])c1	-16	-27	-41	6	-27	6
COc1ccc(C(=O)OCC(=O)c2ccc(S(=O)(=O)N3CCCCC3)cc2)c(OC)c1	7	14	0	-9	34	12
CCn1c(C)nc2cc(-c3nnc(-c4c(-c5ccccc5)noc4C)o3)ccc21	30	-2	-5	17*	-24	4	APJ ag conf=5
Cc1ccc(C2C(C#N)=C(N)Oc3nc(-c4ccccc4)[nH]c32)o1 (centres undefined)	-19	-9	-1	30*	-18	3	APJ ag conf=15
CCCCNc1c(-c2ccc(OC)c(SC(C)CC)c2)nc2ccc(C)cn12 (centres undefined)	-71	12	-28	26*	25	2	APJ ag conf=9
CC1=NN(c2ccc(C)cc2)C(=O)/C1=C\C=C\c1ccccc1	-6	5	8	-1	12	0
Cc1ccc(NC(=O)C/C(N)=N/OC(=O)Nc2ccc(C)c(Cl)c2)cc1	2	-37	-40	27*	-18	-5	APJ ag conf=26
CCOc1cc2[nH]c(=S)n(CCC(=O)N3CCc4ccccc4C3)c(=O)c2cc1OCC	-7	-2	-11	53*	-18	2	APJ ag conf=48*
CC(C)C[C@H]1CN(CCCC[C@H]2CNC(=O)C(=O)N2CCc2ccc(O)cc2)C(=O)C(=O)N1CCC1CCCCC1	-3	4	x	x	x	-4
COc1ccc(NC(=O)N2CCN(c3nc(-c4cccc(OC)c4)cs3)CC2)cc1	29	-5	-18	2	-9	-2
CN(c1ccccc1)S(=O)(=O)c1cccc(NC(=O)c2cc(=O)c3ccccc3o2)c1	-13	2	-10	12*	-13	2	APJ ag conf=5
CCC(=O)/C=C1/Sc2ccc(OC)cc2N1CCO	0	0	3	-3	20	-2
